Test system: not listed separately
Assay: NMR determination of folded state population of peptides
Assay type: physicochemical
Conditions: 300K

β-sheet population | Compound
94% | (RWTTHCHRKWE)2 (disulfide) [RW-HCH-WE]
28% | (RYTTHCHRKYE)2 (disulfide) [RY-HCH-YE]

Same assay, conditions: 300K, based on NMR data

Folded state population (χF) | Compound
0.84 | (Ac-YTTVCIRKYTG)2 (disulfide) [AcY-VCI-YTG]
0.94±0.02 | (RWTTHCHRKWE)2 (disulfide) [RW-HCH-WE]
0.28±0.13 | (RYTTHCHRKYE)2 (disulfide) [RY-HCH-YE]

Test system: α-syn
Assay: not given
Conditions: 2:1, 1:1 and 1:2 (peptide:α-syn) molar ratios; cited from earlier work

Compound | Inhibition of α-syn amyloid fibril formation
RGAVVTGR-NH2 [reference compound] | completely inhibit

Same assay, conditions: N-methylation of sites in residues 71–82; cited from earlier work

Compound | Inhibition of α-syn fibril formation
VAQKT-(N-Me)V | effective inhibitor

Test system: α-synuclein
Assay: Inhibition of HFIP-induced α-syn amyloid formation
Assay type: biochemical
Conditions: 1 molar equiv. inhibitor; converted from the %-of-control ThT and CD values
How it was run: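 α-Syn (85 ± 5 μM; pH 6.6, 50 mM potassium phosphate, 50 mM NaCl) stirred at 37 ± 3 °C with test compound (1–4 molar equiv), then HFIP to 2 vol% after 4 h. Aliquots diluted to 4.5 μM α-syn every 2–6 h for CD, inhibitor-matched blank, [θ]218 and Δ[θ]196 read. At 16–18 h, ThT added (8-fold excess) and emission read. Values as %-of-uninhibited-control, converted to %-inhibition; mean of ≥2 experiments.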

Compound | %-Inhib. of HFIP-induced α-syn amyloid formation
(RWTTHCHRKWE)2 (disulfide) [RW-HCH-WE] | ~ 65%
(RYTTVCIRKYE)2 (disulfide) [RY-VCI-YE] | ~ 50%
GKWITVS-IpPK-KLTVWIp [cp-WW2] | ~ 35%
KCLTVW-IpGK-WITVCA (disulfide) [WW2-DS] | < 30%
KKLTVW-IpGK-WITVSA [WW2] | ~ 50%
cyclo-(K-KLTVW-IpGK-WITVS-IpP) (head to tail) [cyclo-WW2] | ~ 75%

Same assay, conditions: 2:1 peptide to α-syn ratio, 2 vol-% HFIP

Compound | Inhibitory activity on α-syn β-structure / amyloid formation (in words)
cyclo-(K-KLTVW-IpGK-WITVS-IpP) (head to tail) [cyclo-WW2] | complete inhibition

Same assay, conditions: 2 molar equiv. inhibitor; converted from the %-of-control ThT and CD values

Compound | %-Inhib. of HFIP-induced α-syn amyloid formation
O=C(O[C@@H]1Cc2c(O)cc(O)cc2O[C@@H]1c1cc(O)c(O)c(O)c1)c1cc(O)c(O)c(O)c1 [EGCG, (−)-Epi-gallocatechin-3-gallate, reference compound] | ~ 65%
(Ac-YTTVCIRKYTG)2 (disulfide) [AcY-VCI-YTG] | ~ 70%
(RWTTHCHRKWE)2 (disulfide) [RW-HCH-WE] | ≥ 75%
(RYTTHCHRKYE)2 (disulfide) [RY-HCH-YE] | ~ 70%
(RYTTVCIRKYE)2 (disulfide) [RY-VCI-YE] | ~ 80%
GKWITVS-IpPK-KLTVWIp [cp-WW2] | ~ 65%
KCLTVW-IpGK-WITVCA (disulfide) [WW2-DS] | ~ 50%
KKLTVW-IpGK-WITVSA [WW2] | ~ 75%
RAVTW-NPATGK-WITVWE [RAVWW] | ~ 60%
RGAVVTGR-NH2 [reference compound] | < 25%
RWEKRW-DRGSGR-WFYFND [mWWhp] | ~ 50%
RWFYFN-DRGSGK-WEKRWD [cp-mWWhp] | < 20%
cyclo-(K-KLTVW-IpGK-WITVS-IpP) (head to tail) [cyclo-WW2] | > 90%

Same assay, conditions: 2 vol-% HFIP assay; EGCG at 2:1 molar ratio

Compound | Formation of off-path (non-amyloid) precipitates in the inhibition assays
(RWTTHCHRKWE)2 (disulfide) [RW-HCH-WE] | co-precipitates
RAVTW-NPATGK-WITVWE [RAVWW] | did not produce off-path precipitates
RWEKRW-DRGSGR-WFYFND [mWWhp] | did not produce off-path precipitates

Same assay, conditions: 4 molar equivalents of the peptide, single experiment

Compound | Inhibitory activity on α-syn amyloid formation (in words)
RGAVVTGR-NH2 [reference compound] | absence of inhibitory activity

Test system: α-syn
Assay: CD and visual inspection of EGCG/α-syn mixtures
Assay type: biochemical
Conditions: 100 µM α-syn, 1:1 α-syn:EGCG, 1.5 vol-% HFIP; β-sheet signature at 24 hours

Compound | Time the random coil CD signature remained after HFIP addition
O=C(O[C@@H]1Cc2c(O)cc(O)cc2O[C@@H]1c1cc(O)c(O)c(O)c1)c1cc(O)c(O)c(O)c1 [EGCG, (−)-Epi-gallocatechin-3-gallate, reference compound] | 8 h

Test system: α-syn
Assay: 15N-HSQC titration binding studies with 15N-labeled α-syn
Conditions: 200 µM α-syn, 50 mM phosphate, pH 6.5, 303K, 5 molar equivalents of EGCG

Compound | Upfield shifts Δδ(1H) of α-syn HSQC peaks
O=C(O[C@@H]1Cc2c(O)cc(O)cc2O[C@@H]1c1cc(O)c(O)c(O)c1)c1cc(O)c(O)c(O)c1 [EGCG, (−)-Epi-gallocatechin-3-gallate, reference compound] | 0.007 – 0.010 ppm

Same assay, conditions: 200 or 400 µM α-syn, no added HFIP, 293 or 303 K

Binding locus on α-syn from titration shifts in 15N HSQC spectra | Compound
isolated to the C-terminus | GKWITVS-IpPK-KLTVWIp [cp-WW2]
M116-E137 sequence segment | KKLTVW-IpGK-WITVSA [WW2]
Q109/E137-span | cyclo-(K-KLTVW-IpGK-WITVS-IpP) (head to tail) [cyclo-WW2]

Compound | Binding locus on α-syn from titration shifts in 15N HSQC spectra
O=C(O[C@@H]1Cc2c(O)cc(O)cc2O[C@@H]1c1cc(O)c(O)c(O)c1)c1cc(O)c(O)c(O)c1 [EGCG, (−)-Epi-gallocatechin-3-gallate, reference compound] | shifts at C-terminal sites
(RWTTHCHRKWE)2 (disulfide) [RW-HCH-WE] | very large shifts were observed at C-terminal sites

Test system: α-syn
Assay: not given
Conditions: on going from 1:1 to 5:1 EGCG/α-syn, published spectra; cited from earlier work

Compound | Upfield 1H shift for most α-syn HSQC peaks
O=C(O[C@@H]1Cc2c(O)cc(O)cc2O[C@@H]1c1cc(O)c(O)c(O)c1)c1cc(O)c(O)c(O)c1 [EGCG, (−)-Epi-gallocatechin-3-gallate, reference compound] | 0.04 ppm

Reference: article PMC4332700 (RSC advances, 2015)
